Like-named read-outs stand apart in the source and are kept apart here.
Key:
J1 mES cells = assay: SSEA1 pluripotency marker immunostaining, flow cytometry; type: cell-based, mouse; settings: 100 nM
JMJD2E = JMJD2E (Homo sapiens, UniProt B2RXH2); assay: Alphascreen assay, JMJD2E; type: biochemical
[1] = test system: 45 targets, including 36 GPCRs; assay: NIMH Psychoactive Drug Screen Program Selectivity Panel; type: binding; settings: at 1 μM
[2] = Stability in cell media with or without cells; type: in vitro ADME; settings: with or without MCF7, U2OS or H1299 cells, two types of cell media, 65 h
adrenergic α1A receptor = adrenergic α1A receptor (Rattus norvegicus, UniProt P43140); assay: Ricerca Selectivity Panel, adrenergic α1A; type: binding
[3] = test system: retrovirus long terminal repeat and MAGEA2 promoter in mES cells; assay: Bisulfite sequencing DNA methylation in mES cells; type: cell-based, mouse; settings: after 10 d of treatment
Summary of the method: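 J1 mouse ES cells were grown on 0.1% gelatin in DMEM with 15% ES-qualified FBS, 4 mM L-glutamine, 0.1 mM nonessential amino acids, 1 mM pyruvate, 0.55 mM 2-mercaptoethanol and LIF. They carried a silenced HSC1 retroviral EGFP-puromycin reporter driven by the EF1a promoter.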

[4] = Solution stability by 1H NMR and LC-MS; type: physicochemical; settings: 10 mM in deuterated DMSO and deuterated H2O (90:10), room temperature, 4 weeks
[5] = Mouse drug metabolism and pharmacokinetic studies; type: in vivo; settings: intravenous, oral or intraperitoneal administration
SUV39H2 = SUV39H2 (Homo sapiens, UniProt Q9H5I1); assay: SAHH-coupled assay, SUV39H2; type: biochemical
Summary of the method: (§1)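 A fluorescence-based coupled assay used S-adenosyl-L-homocysteine hydrolase to follow conversion of cofactor SAM to SAH by the methyltransferase. IC50 values are the average of at least two separate experiments.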

[6] = test system: H3K9me2 levels in MCF7 cells; assay: H3K9me2 inhibition, MCF7; type: cell-based; settings: Homo sapiens, MCF7, read-out: IC90 for H3K9me2 inhibition
PRMT1 = PRMT1 (Homo sapiens, UniProt Q99873); assay: BPS Bioscience assay, PRMT1; type: biochemical
SUV39H1 = SUV39H1 (Homo sapiens, UniProt O43463); assay: BPS Bioscience assay, SUV39H1; type: biochemical
PRMT3 = PRMT3 (Homo sapiens, UniProt O60678); assay: SAHH-coupled assay, PRMT3; type: biochemical
Summary of the method: as §1

muscarinic M2 receptor = muscarinic M2 receptor (Homo sapiens, UniProt P08172); assay: Ricerca Selectivity Panel, muscarinic M2; type: binding
EZH2 = EZH2 (Homo sapiens, UniProt Q15910); assay: BPS Bioscience assay, EZH2; type: biochemical
M1, M2 and M4 = M1, M2 and M4 functional assays; type: cell-based
M1 = M1 (Homo sapiens, UniProt P11229); assay: M1 functional assay; type: cell-based
[7] = test system: 26 out of 29 targets in the Ricerca Selectivity Panel; assay: Ricerca Selectivity Panel; type: binding; settings: at 1 μM
[8] = test system: H3K9me2 levels in MDA-MB-231 cells; assay: H3K9me2 in-cell western, MDA-MB-231; type: cell-based, human
[9] = test system: MAGEA2 and DUB1 genes in J1 mES cells; assay: mRNA levels of G9a-regulated endogenous genes; type: cell-based, mouse; settings: day 10; versus untreated or UNC0737-treated cells
[10] = test system: H3K9me2 levels in PC3 cells; assay: H3K9me2 in-cell western, PC3; type: cell-based; settings: Homo sapiens, PC-3, read-out: IC50 for reduction of H3K9me2 levels
MLL = MLL (Homo sapiens, UniProt Q03164); assay: BPS Bioscience assay, MLL; type: biochemical
[11] = test system: histone marks in MDA-MB-231 cells; assay: Quantitative MS analysis of histone modifications; type: cell-based, human; settings: 1 μM for 48 h
Summary of the method: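 MDA-MB-231 cells were treated at 1 µM for 48 h. Histones were acid-extracted, derivatized with propionic anhydride and digested with trypsin. Mock and treated samples carried D0 or D5 propionyl labels. Peptides were analysed by LC-MS/MS on an Orbitrap, with all data manually verified.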

MDA-MB-231 cells = assay: MTT assay, MDA-MB-231; type: cell-based, human; settings: Homo sapiens, MDA-MB-231, read-out: EC50 cellular toxicity (MTT)
M4 = M4 (Homo sapiens, UniProt P08173); assay: M4 functional assay; type: cell-based
[12] = assay results from BPS Bioscience

Sequence of SUV39H1 (O43463 whole entry, species assumed): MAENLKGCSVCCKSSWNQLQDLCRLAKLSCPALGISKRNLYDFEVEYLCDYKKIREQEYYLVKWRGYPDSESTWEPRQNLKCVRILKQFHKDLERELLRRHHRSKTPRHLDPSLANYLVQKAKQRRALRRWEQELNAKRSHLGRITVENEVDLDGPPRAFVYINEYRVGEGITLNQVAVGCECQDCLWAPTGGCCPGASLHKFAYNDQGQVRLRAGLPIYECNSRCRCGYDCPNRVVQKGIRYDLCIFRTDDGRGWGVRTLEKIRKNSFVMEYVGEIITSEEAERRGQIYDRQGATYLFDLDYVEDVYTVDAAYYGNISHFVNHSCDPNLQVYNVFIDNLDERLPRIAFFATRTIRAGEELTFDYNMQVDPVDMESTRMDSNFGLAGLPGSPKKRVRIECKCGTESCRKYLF
Sequence of PRMT1 (Q99873 whole entry, species assumed): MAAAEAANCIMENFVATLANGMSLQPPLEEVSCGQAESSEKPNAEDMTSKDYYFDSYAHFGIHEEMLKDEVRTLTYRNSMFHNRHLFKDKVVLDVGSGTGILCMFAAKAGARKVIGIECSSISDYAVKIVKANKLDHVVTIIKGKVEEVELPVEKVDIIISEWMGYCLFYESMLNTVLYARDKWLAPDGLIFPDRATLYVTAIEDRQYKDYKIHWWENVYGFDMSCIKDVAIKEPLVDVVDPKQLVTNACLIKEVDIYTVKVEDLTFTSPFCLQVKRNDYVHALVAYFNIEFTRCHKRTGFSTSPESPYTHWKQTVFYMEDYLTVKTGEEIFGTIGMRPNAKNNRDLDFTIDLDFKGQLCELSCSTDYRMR
Sequence of SUV39H2 (Q9H5I1 whole entry, species assumed): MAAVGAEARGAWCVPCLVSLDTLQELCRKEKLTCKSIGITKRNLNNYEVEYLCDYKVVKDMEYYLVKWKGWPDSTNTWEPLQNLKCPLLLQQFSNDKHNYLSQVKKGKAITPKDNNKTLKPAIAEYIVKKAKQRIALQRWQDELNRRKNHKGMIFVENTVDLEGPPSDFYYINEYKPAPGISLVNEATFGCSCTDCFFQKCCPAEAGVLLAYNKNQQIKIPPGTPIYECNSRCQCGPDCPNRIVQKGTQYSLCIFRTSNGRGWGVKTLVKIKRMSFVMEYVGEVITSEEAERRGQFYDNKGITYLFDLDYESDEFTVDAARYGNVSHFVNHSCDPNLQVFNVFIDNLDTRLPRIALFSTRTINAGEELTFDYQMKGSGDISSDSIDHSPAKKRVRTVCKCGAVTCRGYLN
Sequence of PRMT3 (O60678 whole entry, species assumed): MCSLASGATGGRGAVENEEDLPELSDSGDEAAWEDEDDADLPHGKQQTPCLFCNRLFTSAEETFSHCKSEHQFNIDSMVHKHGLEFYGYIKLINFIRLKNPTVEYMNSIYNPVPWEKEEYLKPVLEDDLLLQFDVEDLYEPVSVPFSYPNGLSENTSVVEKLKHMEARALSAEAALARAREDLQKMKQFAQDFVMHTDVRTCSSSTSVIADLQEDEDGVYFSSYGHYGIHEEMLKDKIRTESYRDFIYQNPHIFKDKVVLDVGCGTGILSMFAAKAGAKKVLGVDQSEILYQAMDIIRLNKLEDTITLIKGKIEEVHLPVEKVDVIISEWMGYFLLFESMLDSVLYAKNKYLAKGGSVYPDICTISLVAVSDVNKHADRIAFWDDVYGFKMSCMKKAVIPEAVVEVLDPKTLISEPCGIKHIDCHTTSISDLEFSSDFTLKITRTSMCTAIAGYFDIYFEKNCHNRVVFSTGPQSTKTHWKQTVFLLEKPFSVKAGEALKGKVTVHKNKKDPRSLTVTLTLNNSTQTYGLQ
Sequence of EZH2 (Q15910 whole entry, species assumed): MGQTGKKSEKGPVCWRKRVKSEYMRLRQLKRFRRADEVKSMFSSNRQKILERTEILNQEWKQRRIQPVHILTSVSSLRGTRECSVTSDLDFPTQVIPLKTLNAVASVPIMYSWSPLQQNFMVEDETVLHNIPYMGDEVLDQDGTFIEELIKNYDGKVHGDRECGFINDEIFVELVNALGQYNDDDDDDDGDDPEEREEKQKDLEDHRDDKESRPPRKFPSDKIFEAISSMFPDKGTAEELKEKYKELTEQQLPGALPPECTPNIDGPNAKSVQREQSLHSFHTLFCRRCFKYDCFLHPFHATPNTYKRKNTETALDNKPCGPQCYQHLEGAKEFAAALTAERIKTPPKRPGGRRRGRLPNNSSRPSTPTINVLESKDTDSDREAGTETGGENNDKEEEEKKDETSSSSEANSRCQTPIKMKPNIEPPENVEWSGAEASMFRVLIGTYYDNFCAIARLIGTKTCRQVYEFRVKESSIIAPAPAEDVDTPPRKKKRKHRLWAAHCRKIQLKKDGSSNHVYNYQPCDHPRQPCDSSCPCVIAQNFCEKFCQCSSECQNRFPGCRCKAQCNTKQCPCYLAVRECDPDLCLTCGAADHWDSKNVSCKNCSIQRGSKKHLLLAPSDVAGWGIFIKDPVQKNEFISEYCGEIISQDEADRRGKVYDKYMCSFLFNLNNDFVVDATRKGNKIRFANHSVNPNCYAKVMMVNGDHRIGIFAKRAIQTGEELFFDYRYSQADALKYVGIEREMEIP
Sequence of EZH2 (O75530 whole entry partner, species assumed): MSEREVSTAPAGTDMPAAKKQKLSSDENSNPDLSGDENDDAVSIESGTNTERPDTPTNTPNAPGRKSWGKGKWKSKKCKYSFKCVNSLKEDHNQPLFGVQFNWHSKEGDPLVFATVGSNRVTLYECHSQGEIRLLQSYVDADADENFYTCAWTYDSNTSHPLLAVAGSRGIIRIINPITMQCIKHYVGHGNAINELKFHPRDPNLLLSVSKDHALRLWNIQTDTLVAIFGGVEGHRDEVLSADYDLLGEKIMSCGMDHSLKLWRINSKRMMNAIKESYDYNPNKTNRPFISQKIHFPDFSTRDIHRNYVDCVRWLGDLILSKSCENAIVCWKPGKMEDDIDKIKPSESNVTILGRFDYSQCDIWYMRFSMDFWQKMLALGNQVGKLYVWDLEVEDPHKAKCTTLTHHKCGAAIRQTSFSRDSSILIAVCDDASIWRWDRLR
Sequence of EZH2 (Q15022 whole entry partner, species assumed): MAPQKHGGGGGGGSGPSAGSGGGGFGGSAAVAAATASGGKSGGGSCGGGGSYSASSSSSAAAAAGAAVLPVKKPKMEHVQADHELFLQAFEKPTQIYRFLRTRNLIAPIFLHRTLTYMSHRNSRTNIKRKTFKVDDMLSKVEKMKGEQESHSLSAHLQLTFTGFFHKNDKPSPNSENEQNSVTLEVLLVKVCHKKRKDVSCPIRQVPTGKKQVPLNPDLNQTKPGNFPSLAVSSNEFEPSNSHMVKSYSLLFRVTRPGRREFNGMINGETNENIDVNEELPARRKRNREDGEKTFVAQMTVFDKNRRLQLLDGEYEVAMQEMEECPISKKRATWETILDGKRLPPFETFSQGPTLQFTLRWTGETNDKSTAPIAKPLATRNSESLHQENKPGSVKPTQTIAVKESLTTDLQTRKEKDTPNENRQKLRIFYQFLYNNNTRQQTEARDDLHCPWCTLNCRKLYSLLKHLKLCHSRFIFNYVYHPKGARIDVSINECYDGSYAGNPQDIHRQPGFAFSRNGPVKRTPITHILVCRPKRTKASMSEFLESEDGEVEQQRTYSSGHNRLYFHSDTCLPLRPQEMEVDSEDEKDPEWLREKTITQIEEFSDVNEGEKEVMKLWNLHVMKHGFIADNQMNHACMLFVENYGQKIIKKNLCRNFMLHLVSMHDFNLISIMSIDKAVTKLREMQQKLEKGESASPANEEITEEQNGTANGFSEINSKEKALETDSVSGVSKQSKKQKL
Sequence of EZH2 (Q09028 whole entry partner, species assumed): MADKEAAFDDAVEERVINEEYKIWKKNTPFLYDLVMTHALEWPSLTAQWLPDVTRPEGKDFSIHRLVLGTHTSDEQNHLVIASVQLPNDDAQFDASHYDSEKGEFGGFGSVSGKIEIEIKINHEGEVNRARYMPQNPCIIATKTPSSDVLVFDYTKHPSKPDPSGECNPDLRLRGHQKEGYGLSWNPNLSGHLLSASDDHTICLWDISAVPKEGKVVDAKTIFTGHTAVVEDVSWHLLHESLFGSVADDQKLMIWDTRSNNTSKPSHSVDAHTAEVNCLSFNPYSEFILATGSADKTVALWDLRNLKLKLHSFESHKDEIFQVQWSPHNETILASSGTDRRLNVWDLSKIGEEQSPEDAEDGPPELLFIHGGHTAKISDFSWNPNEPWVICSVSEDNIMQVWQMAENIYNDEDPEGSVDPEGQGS
Sequence of EZH2 (Q6ZN18 whole entry partner, species assumed): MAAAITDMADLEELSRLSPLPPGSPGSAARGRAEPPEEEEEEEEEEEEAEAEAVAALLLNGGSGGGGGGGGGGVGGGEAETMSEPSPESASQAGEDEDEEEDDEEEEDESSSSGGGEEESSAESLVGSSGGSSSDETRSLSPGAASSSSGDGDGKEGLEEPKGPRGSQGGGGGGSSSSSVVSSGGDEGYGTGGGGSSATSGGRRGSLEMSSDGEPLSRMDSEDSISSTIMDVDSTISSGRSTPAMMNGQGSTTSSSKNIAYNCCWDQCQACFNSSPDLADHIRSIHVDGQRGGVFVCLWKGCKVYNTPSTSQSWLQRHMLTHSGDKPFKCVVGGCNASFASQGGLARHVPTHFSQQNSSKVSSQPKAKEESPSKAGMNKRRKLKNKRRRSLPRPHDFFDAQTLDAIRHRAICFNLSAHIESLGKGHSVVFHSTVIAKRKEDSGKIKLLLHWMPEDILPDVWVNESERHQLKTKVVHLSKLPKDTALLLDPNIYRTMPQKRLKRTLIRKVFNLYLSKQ

SMILES: COc1cc2c(NC3CCN(C(C)C)CC3)nc(C3CCCCC3)nc2cc1OCCCN1CCCC1 [UNC0638]
- SSEA1+ cells (J1 mES cells): 97%
- IC50 (JMJD2E): 4.5 µM
- inhibition ([1]; against 6 targets in the panel): > 50%
- inhibition ([1]; against 39 targets in the panel): < 50%
- stability in cell media [2]: did not produce degradation products
- inhibition at 1 µM (adrenergic α1A receptor): 90%
- DNA methylation of retrovirus LTR and MAGEA2 promoter [3]: induced DNA hypomethylation in a concentration-dependent manner
- stability in solution [4]: stable
- clearance [5]: high
- half-life [5]: short
- volume distribution [5]: high
- IC50 (SUV39H2): > 10 µM
- IC50 (SUV39H2; SAHH-coupled assay): inactive
- IC90 [6]: 0.32 µM
- IC50 (PRMT1): > 10 µM
- IC50 (PRMT1; [12]): inactive
- IC50 (SUV39H1): > 10 µM
- IC50 (SUV39H1; [12]): inactive
- IC50 (PRMT3): > 10 µM
- IC50 (PRMT3; SAHH-coupled assay): inactive
- inhibition at 1 µM (muscarinic M2 receptor): 64%
- IC50 (EZH2): > 10 µM
- IC50 (EZH2; [12]): inactive
- agonist activity (M1, M2 and M4): no agonist activity
- IC50 (M1): > 10 µM
- inhibition [7]: < 30%
- IC90 ([8]; Homo sapiens, MDA-MB-231, read-out: IC90 for reduction of H3K9me2 levels): 0.25 µM
- cellular H3K9me2 levels after 4 d ([8]; MDA-MB-231 cells, 250 or 500 nM): equal or very close to those of G9a and GLP knockdown cells
- IC50 ([8]; read-out: IC50 for reduction of H3K9me2 levels, MDA-MB-231 cells, 48 h exposure, in-cell western): 0.08 µM
- expression of DUB1 and MAGEA2 genes [9]: more highly expressed
- IC50 [10]: 0.059 µM
- IC50 (MLL): > 10 µM
- IC50 (MLL; [12]): inactive
- levels of H3K9me2 by quantitative MS [11]: considerably lower
- levels of H3K9me3 by quantitative MS [11]: remained constant
- levels of H3K14ac by quantitative MS [11]: doubled
- EC50 (MDA-MB-231 cells): 11 µM
- IC50 (M4): > 10 µM
